Experimental data taken from ChEMBL document CHEMBL1124861, “Thermodynamics of the interaction of inhibitors with the binding site of recombinant human renin” (J Med Chem, 1990).
*1 amine or outer side, *2 acyl side, *3 side chain or, on linkers, in order; H or OH if unused. Where a SMILES comes first, the peptide text is derived from it. [ ]: non-standard residue; d: D form. The star is where a group is joined. ξ: configuration not given here. Sta(3ξ) = CC(C)C[C@H](N[*:1])C(O)CC(=O)[*:2]; Sta = CC(C)C[C@H](N)[C@@H](O)CC(=O)O; Isovaleryl = CC(C)CC(=O)*

Target: T1, Renin (Homo sapiens, UniProt P00797)
T1 sequence (P00797 whole entry): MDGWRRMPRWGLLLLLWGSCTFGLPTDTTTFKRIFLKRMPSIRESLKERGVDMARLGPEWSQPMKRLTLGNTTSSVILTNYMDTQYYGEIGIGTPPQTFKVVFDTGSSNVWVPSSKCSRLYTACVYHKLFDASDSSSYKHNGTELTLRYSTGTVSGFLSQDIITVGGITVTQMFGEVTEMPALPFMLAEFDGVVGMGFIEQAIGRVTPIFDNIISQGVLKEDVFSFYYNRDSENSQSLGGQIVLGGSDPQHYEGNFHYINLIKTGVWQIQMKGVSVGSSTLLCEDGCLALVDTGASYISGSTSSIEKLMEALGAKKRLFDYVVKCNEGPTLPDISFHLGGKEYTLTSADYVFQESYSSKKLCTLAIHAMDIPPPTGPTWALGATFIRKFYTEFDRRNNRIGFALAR
Experiment: Dissociation constant (Kd) of renin inhibitor was determined over a temperature range of 8-37 degree by the fluorescence displacement assay
Summary of the method: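 Recombinant human renin, purified, with stock concentration set by amino acid analysis. Competitive displacement of a dansylated fluorescent peptide inhibitor, read on a spectrofluorometer in ratio mode at 8–37 °C. Unlabeled-inhibitor Kd was calculated from probe Kd, probe concentration, fraction of probe bound, total inhibitor and enzyme concentrations. Duplicates were run at two inhibitor concentrations, and van't Hoff plots were built.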

Compound | Kd [nM]
CC(=O)N[C@@H](Cc1ccccc1)C(=O)N[C@@H](Cc1c[nH]cn1)C(=O)N[C@H](CN[C@@H](Cc1ccccc1)C(N)=O)Cc1ccccc1 | 220
CC[C@H](C)[C@H](NC(=O)[C@@H](C[C@H](O)[C@H](CC(C)C)NC(=O)[C@H](Cc1cnc[nH]1)NC(=O)[C@H](Cc1ccccc1)NC(C)=O)C(C)C)C(N)=O | 370
CC[C@H](C)[C@H](NC(=O)[C@@H](C[C@H](O)[C@H](CC(C)C)NC(=O)[C@H](Cc1c[nH]cn1)NS(=O)(=O)c1cccc2c(N(C)C)cccc12)C(C)C)C(=O)NCc1ccccn1 | 1000
CC[C@H](C)[C@H](NC(=O)C[C@H](O)[C@H](CC(C)C)NC(=O)[C@H](Cc1cnc[nH]1)NC(=O)[C@H](Cc1ccccc1)NC(C)=O)C(N)=O (Ac-FH[Sta]I-NH2) | 204
H-PHPFHFFIHK-OH | 810

Compounds with a lower Kd, results first:

Kd [nM] | Compound
98 | CC[C@H](C)[C@H](NC(=O)C[C@H](O)[C@H](CC(C)C)NC(=O)[C@H](Cc1c[nH]cn1)NC(=O)[C@H](Cc1ccccc1)NC(=O)[C@@H]1CCCN1C(C)=O)C(N)=O (Ac-PFH[Sta]I-NH2)
29 | CC(=O)N1CCC[C@H]1C(=O)N[C@@H](Cc1ccccc1)C(=O)N[C@@H](Cc1c[nH]cn1)C(=O)N[C@H](CN[C@@H](Cc1ccccc1)C(N)=O)Cc1ccccc1
23 | CC[C@H](C)[C@H](NC(=O)C[C@H](O)[C@H](CC(C)C)NC(=O)[C@H](Cc1c[nH]cn1)NC(=O)[C@H](Cc1ccccc1)NC(=O)[C@@H]1CCCN1C(=O)[C@H](Cc1c[nH]cn1)NC(C)=O)C(N)=O (Ac-HPFH[Sta]I-NH2)
8 | CC[C@H](C)[C@H](NC(=O)[C@@H](NC[C@H](CC(C)C)NC(=O)[C@H](Cc1c[nH]cn1)NC(=O)[C@H](Cc1ccccc1)NC(=O)[C@@H]1CCCN1C(=O)[C@H](Cc1c[nH]cn1)NC(=O)[C@@H]1CCCN1)C(C)C)C(=O)N[C@@H](Cc1c[nH]cn1)C(=O)N[C@@H](CCCCN)C(=O)O
5.4 | CC[C@H](C)[C@H](NC(=O)[C@@H](C[C@H](O)[C@H](CC(C)C)NC(=O)[C@H](Cc1cnc[nH]1)NC(=O)[C@H](Cc1ccccc1)NC(=O)[C@@H]1CCCN1C(C)=O)C(C)C)C(N)=O
2.5 | CCC(C)CNC(=O)[C@H](Cc1ccccc1)NC[C@H](Cc1ccccc1)NC(=O)[C@H](Cc1cnc[nH]1)NC(=O)[C@H](Cc1ccccc1)NC(=O)[C@@H]1CCCN1C(C)=O (stereo partly drawn)
1.7 | CC[C@H](C)[C@H](NC(=O)CC(O)[C@H](CC(C)C)NC(=O)[C@H](Cc1c[nH]cn1)NC(=O)[C@H](Cc1ccccc1)NC(=O)[C@@H]1CCCN1C(=O)[C@H](Cc1c[nH]cn1)NC(=O)CC(C)C)C(=O)N[C@@H](Cc1ccccc1)C(N)=O (stereo partly drawn) (Isovaleryl-HPFH[Sta(3ξ)]IF-NH2)
1.3 | CC[C@H](C)[C@H](NC(=O)[C@@H](C[C@H](O)[C@H](CC(C)C)NC(=O)[C@H](Cc1c[nH]cn1)NC(=O)[C@H](Cc1ccccc1)NC(=O)[C@H]1CCCN1C(C)=O)C(C)C)C(N)=O
